Published values of several laboratories.
Compare with care: the assays were run in different laboratories.
Cell line: HepG2
Observed: cell growth or viability

Structure (SMILES) | test | setting | IC50
COc1ccc2c(-c3nc(-c4ccccc4)no3)nn(Cc3ccncc3)c2c1 | – | 48 h | 68.1 µM
COc1cccc2c1C(=O)c1c(O)c3c(c(O)c1C2=O)C[C@@](O)(C(=O)CO)C[C@@H]3O[C@H]1C[C@H](N)[C@H](O)[C@H](C)O1 | LDH | 48 h | 3.81 µM
COc1ccc(N(Cc2csc(-c3ccc(Br)cc3)n2)C(=O)CCCCCC(=O)NO)cc1 | MTT | 72 h | 0.57 µM
COc1cccc2c1C(=O)c1c(O)c3c(c(O)c1C2=O)C[C@@](O)(C(=O)CO)C[C@@H]3O[C@H]1C[C@H](N)[C@H](O)[C@H](C)O1 | MTT | 75 h | 0.48 µM
c1ccc(Cc2nnc(-c3nn(Cc4ccccc4)c4ccccc34)o2)cc1 | – | 48 h | 68.6 µM
CC(=O)OC[C@H]1O[C@@H](n2cc(Cn3c(C(=O)/C=C/c4ccc(F)cc4)nc4ccccc43)nn2)[C@H](OC(C)=O)[C@@H](OC(C)=O)[C@H]1OC(C)=O | LDH | 48 h | 1.61 µM
c1ccc(Oc2ccc(Nc3c4c(nc5ccccc35)CCC4)cc2)cc1 | resazurin | 72 h | 9.45 µM
S=C(N/N=C/c1cccc2cc3ccccc3nc12)Nc1ccccc1 | MTT | 48 h | > 50 µM
C#Cc1cccc(Nc2ncnc3cc(OCCOC)c(OCCOC)cc23)c1 | LDH | 48 h | 2.07 µM
C/C(=C\C(=O)N[C@H](C(=O)N1CCC[C@H]1C(=O)N(c1ccccc1)c1ccc(I)cc1)C(C)(C)C)c1ccc(OP(=O)(O)O)cc1 | CCK-8 | – | 6.09 µM
COc1cc([C@@H]2c3cc4c(cc3[C@@H](O[C@@H]3O[C@@H]5CO[C@@H](C)O[C@H]5[C@H](O)[C@H]3O)[C@H]3COC(=O)[C@H]23)OCO4)cc(OC)c1O | MTT | – | 44.5 µM
O=C1CS/C(=N\c2cc(C(F)(F)F)ccc2-c2nnc(N3C(=O)CS/C3=N\c3ccc(Cl)cc3)s2)N1c1ccc(Cl)cc1 | MTT | – | 48.1 µM
N=C(CC(O)c1cc2c(F)cc(F)cc2c2cc(C(F)(F)F)ccc12)Nc1ccc(Br)cc1 (centres unmarked) | neutral red | 24 h | 9.7 µM
Nc1ncnc2c1ncn2CCN1C(=O)C(=O)c2cc(Cl)ccc21 | SRB | – | 5.62 µM
O=C1CS/C(=N\c2cc(C(F)(F)F)ccc2-c2nnc(N3C(=O)CS/C3=N\c3cccc(Cl)c3)s2)N1c1cccc(Cl)c1 | MTT | – | 58.1 µM
COc1cccc2c1C(=O)c1c(O)c3c(c(O)c1C2=O)C[C@@](O)(C(=O)CO)C[C@@H]3O[C@H]1C[C@H](N)[C@H](O)[C@H](C)O1 | MTT | – | 0.46 µM
O=C1CS/C(=N\c2cc(C(F)(F)F)ccc2-c2nnc(N3C(=O)CS/C3=N\c3ccc(F)cc3)s2)N1c1ccc(F)cc1 | MTT | – | 24.1 µM
CC(C)[C@@H](C)NC(=O)c1cc(-c2cc3ccccc3n2C)cc(C(=O)NCCc2ccccn2)n1 | CCK-8 | – | 12.7 µM
Clc1ccc(Cn2nc(-c3nc(-c4ccccc4)no3)c3ccccc32)c(Cl)c1 | – | 48 h | 59.9 µM
CSc1ccccc1-c1cc(C(N)=O)c2[nH]c3c(c2c1)CC(N)CC3 (centres unmarked) | – | – | 2.46 µM
COc1ccc(-c2oc3ccc(O)c(CN4CCCCC4)c3c2C(=O)NCc2cn(Cc3ccccc3)nn2)cc1 | resazurin | 18 h | 116 µM

Structure (SMILES) | test | setting | IC50
CSc1ccccc1-c1ccc(C(N)=O)c2[nH]c3c(c12)CC(N)CC3 (centres unmarked) | – | – | 0.15 µM
COc1ccc(N=C2SCC(=O)N2c2nnc(-c3ccc(C(F)(F)F)cc3N=C3SCC(=O)N3c3ccc(OC)cc3)s2)cc1 | MTT | – | 70.1 µM
Cc1noc(-c2nn(Cc3ccc(Cl)cc3Cl)c3ccccc23)n1 | – | 48 h | 51.4 µM
COc1ccc(NC(=S)N/N=C/c2cccc3cc4ccccc4nc23)cc1 | MTT | 48 h | > 50 µM
CC(=O)OC[C@H]1O[C@@H](n2cc(Cn3c(C(C)=O)nc4ccccc43)nn2)[C@H](OC(C)=O)[C@@H](OC(C)=O)[C@H]1OC(C)=O | LDH | 48 h | 3.27 µM
Fc1ccc2c(-c3nnc(Cc4ccccc4)s3)nn(Cc3ccc(Cl)cc3Cl)c2c1 | – | 48 h | 230 µM
FC(F)(F)CN1CC(n2cc(Oc3ccn4nc(Cl)cc4n3)cn2)C1 | – | – | > 512 µM
CC(C)c1nc(N(C)S(C)(=O)=O)nc(-c2ccc(F)cc2)c1/C=C/[C@@H](O)C[C@@H](O)CC(=O)O | MTT | 24 h | 59.1 µg/mL
O=C(O)c1nn(Cc2ccc(Cl)cc2Cl)c2ccccc12 | – | 48 h | 74.7 µM
C#CCn1c(C2CC(c3ccc(F)cc3)=NN2C(C)=O)nc2ccccc21 (centres unmarked) | LDH | 48 h | 3.25 µM
COc1ccc(N(Cc2csc(-c3ccccc3)n2)C(=O)CCCCCC(=O)NO)cc1 | MTT | 72 h | 0.12 µM
O=C1CS/C(=N\c2ccccc2Cl)N1c1nnc(-c2ccc(C(F)(F)F)cc2/N=C2\SCC(=O)N2c2ccccc2Cl)s1 | MTT | – | 55.5 µM
C#CCOc1ccc2oc(-c3ccc(OC)cc3)c(C(=O)OCC)c2c1CN1CCCCC1 | resazurin | – | 34.5 µM
CC(C)CNC(=S)N/N=C/c1cccc2cc3ccccc3nc12 | MTT | 48 h | > 50 µM
COc1cccc2c1C(=O)c1c(O)c3c(c(O)c1C2=O)C[C@@](O)(C(=O)CO)C[C@@H]3O[C@H]1C[C@H](N)[C@H](O)[C@H](C)O1 | – | 96 h | 0.109 µM
Fc1ccc2c(-c3nnc(Cc4ccccc4)s3)nn(Cc3ccccc3)c2c1 | – | 48 h | 29.1 µM
O=C1CS/C(=N\c2cc(C(F)(F)F)ccc2-c2nnc(N3C(=O)CS/C3=N\c3ccc(F)c(O)c3)s2)N1c1ccc(F)c(O)c1 | MTT | – | 22.5 µM
CNC(=S)N/N=C/c1cccc2cc3ccccc3nc12 | MTT | 48 h | 42 µM
c1ccc(Cn2nc(-c3nc(-c4ccccc4)n[nH]3)c3ccccc32)cc1 | – | 48 h | 60.8 µM
Cc1c2c(nn1C)CSCc1cc(n(C)n1)CSc1cc(c3ccccc3c1)OCCCc1c(C(=O)O)n(C)c3c-2c(Cl)ccc13 | CCK-8 | – | 50 µM
